Assays:
[1] = compound: Nc1ncnc2c1ncn2COCCO; experiment: (§1) Km value was determined by competitive inhibition of Adenosine deaminase
Procedure, shortened: (§2)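 Deamination rates of the nucleoside or nucleotide substrates were followed with calf mucosal adenosine deaminase (EC 3.5.4.4) in buffer solution. Km and Vmax, expressed relative to ara-A, were derived from these rates.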

[2] = compound: Nc1ncnc2c1ncn2COCCP(=O)(O)O; experiment: as §1; procedure, shortened: as §2
[3] = compound: Nc1ncnc2c1ncn2COCCP(=O)(O)O[C@H]1[C@H](O)[C@H](n2cnc3c(N)ncnc32)O[C@@H]1CO; experiment: as §1; procedure, shortened: as §2
[4] = compound: Nc1ncnc2c1ncn2[C@@H]1O[C@H](CO)[C@@H](O)[C@H]1O; experiment: as §1; procedure, shortened: as §2
[5] = compound: COC(=O)C(C)NP(=O)(CCOCn1cnc2c(N)ncnc21)O[C@H]1[C@H](O)[C@H](n2cnc3c(N)ncnc32)O[C@@H]1CO; experiment: Km value was determined by competitive inhibition of Adenosine deaminase No reaction at 1500 uM

B1: Adenosine deaminase (Bos taurus), P56658 (protein)
chain: MAQTPAFNKPKVELHVHLDGAIKPETILYYGRKRGIALPADTPEELQNIIGMDKPLSLPEFLAKFDYYMPAIAGCREAVKRIAYEFVEMKAKDGVVYVEVRYSPHLLANSKVEPIPWNQAEGDLTPDEVVSLVNQGLQEGERDFGVKVRSILCCMRHQPSWSSEVVELCKKYREQTVVAIDLAGDETIEGSSLFPGHVKAYAEAVKSGVHRTVHAGEVGSANVVKEAVDTLKTERLGHGYHTLEDATLYNRLRQENMHFEVCPWSSYLTGAWKPDTEHPVVRFKNDQVNYSLNTDDPLIFKSTLDTDYQMTKNEMGFTEEEFKRLNINAAKSSFLPEDEKKELLDLLYKAYGMPSPASAEQCL
- Km [1]: 138 µM
- Km [2]: 248 µM
- Km [3]: 166 µM
- Km [4]: 45.3 µM
- Km [5]: No reaction
